According to ChEMBL document CHEMBL2040794, “Synthesis and structure-activity analysis of new phosphonium salts with potent activity against African trypanosomes” (J Med Chem, 2012):

Key:
[1] = test system: Trypanosoma brucei brucei; experiment: Antitrypanosomal activity against wild type Trypanosoma brucei brucei Lister 427 after 3 days by alamar blue assay; format: functional, organism-based
Outline: (§1)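 Bloodstream-form T. b. brucei (wild-type s427; TbAT1-KO, made from s427 by TbAT1 deletion; B48, selected from TbAT1-KO in vitro on pentamidine, lacking functional HAPT1). Cells were exposed to compound for 48 h, then resazurin (Alamar blue) was added for a further 24 h. A single fluorescence reading gave EC50.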

[2] = test system: Trypanosoma brucei brucei; experiment: Resistance factor, ratio of EC50 for diminazene-, pentamidine-, and melaminophenyl arsenical-resistant HAPT1-deficient Trypanosoma brucei brucei B48 to EC50 for wild type Trypanosoma brucei brucei Lister 427; format: functional
Outline: (§2)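 Resistance factor is the EC50 in the resistant line (TbAT1-KO or B48) divided by the EC50 in wild-type s427. […] Resistant and wild-type EC50s were compared by Student t-test.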

[3] = Selectivity index, ratio of EC50 for human HEK cells to EC50 for wild type Trypanosoma brucei brucei Lister 427; format: toxicity, cell-based, HEK293; details: for selectivity ratio: HEK cells, read-out: Ratio EC50; for Ratio EC50: hek293
Outline: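 Ratio of EC₅₀ in HEK cells to EC₅₀ in wild-type T. b. brucei s427, both from resazurin assays.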

[4] = test system: Trypanosoma brucei brucei; experiment: Antitrypanosomal activity against diminazene-, pentamidine-, and melaminophenyl arsenical-resistant HAPT1-deficient Trypanosoma brucei brucei B48 after 3 days by alamar blue assay; format: functional, organism-based; outline: as §1
[5] = test system: L6; experiment: Cytotoxicity against rat L6 cells after 72 hrs by alamar blue assay; format: cell-based
[6] = Cytotoxicity against human HEK cells after 3 days by alamar blue assay; format: cell-based, HEK293
Outline: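 Human embryonic kidney cells tested by resazurin (Alamar blue) assay: 48 h with compound, then 24 h more after dye addition, single reading; EC₅₀ derived.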

[7] = test system: Trypanosoma brucei rhodesiense; experiment: Antitrypanosomal activity against Trypanosoma brucei rhodesiense STIB900 infected in rat L6 cells after 72 hrs by alamar blue assay; format: functional, organism-based
[8] = test system: Trypanosoma brucei brucei; experiment: Antitrypanosomal activity against diminazene aceturate-resistant TbAT1 gene-deficient Trypanosoma brucei brucei AT1-KO after 3 days by alamar blue assay; format: functional, organism-based; outline: as §1
[9] = Selectivity index, ratio of EC50 for rat L6 cells to EC50 for Trypanosoma brucei rhodesiense STIB900; format: toxicity, cell-based; details: for selectivity ratio: L6 cells, read-out: Ratio EC50; for Ratio EC50: l6
Outline: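 Ratio of EC₅₀ in L6 cells to EC₅₀ against T. b. rhodesiense STIB900, both from Alamar blue assays.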

[10] = test system: Trypanosoma brucei brucei; experiment: Resistance factor, ratio of EC50 for diminazene aceturate-resistant TbAT1 gene-deficient Trypanosoma brucei brucei AT1-KO to EC50 for wild type Trypanosoma brucei brucei Lister 427; format: functional; outline: as §2
[11] = Trypanosoma brucei, Lister 427, 72 h
[12] = Trypanosoma brucei, STIB900, 72 h
[13] = Trypanosoma brucei, AT1-KO, 72 h

| SMILES | EC50 [1, 11] | Ratio EC50 [2] | selectivity ratio [3] | EC50 ([4]; Trypanosoma brucei, B48, 72 h) | EC50 ([5]; Rattus norvegicus, L6, 72 h) | EC50 ([6]; Homo sapiens, HEK293, 72 h) | EC50 [7, 12] | EC50 [8, 13] | selectivity ratio [9] | Ratio EC50 [10] | EC50 [1] | Ratio EC50 [3] | EC50 [4] | EC50 ([5]; l6) | EC50 ([6]; hek293) | EC50 [7] | EC50 [8] | Ratio EC50 [9] |
| --- | --- | --- | --- | --- | --- | --- | --- | --- | --- | --- | --- | --- | --- | --- | --- | --- | --- | --- |
| Cc1ccc(C[P+](c2ccccc2)(c2ccccc2)c2ccccc2)cc1.[Cl-] | 23 nM | 1 | > 12500 | 23 nM | 10400 nM | > 300000 nM | 216 nM | 24 nM | 48 | 1 | – | – | – | – | – | – | – | – |
| O=C(c1ccc(C[P+](c2cccc3ccccc23)(c2cccc3ccccc23)c2cccc3ccccc23)cc1)c1ccc(C[P+](c2cccc3ccccc23)(c2cccc3ccccc23)c2cccc3ccccc23)cc1.[Br-].[Br-] | 180 nM | 1 | 502 | 180 nM | 4900 nM | 92000 nM | 400 nM | 339 nM | 12 | 1.8 | – | – | – | – | – | – | – | – |
| Cc1ccccc1[P+](Cc1ccc(C(=O)c2ccc(C[P+](c3ccccc3)(c3ccccc3)c3ccccc3C)cc2)cc1)(c1ccccc1)c1ccccc1.[Br-].[Br-] | 200 nM | 1.1 | 1100 | 220 nM | 14000 nM | 214000 nM | 160 nM | 240 nM | 88 | 1.2 | – | – | – | – | – | – | – | – |
| CC(C)C[P+](Cc1ccc(Cc2ccc(C[P+](CC(C)C)(CC(C)C)CC(C)C)cc2)cc1)(CC(C)C)CC(C)C.[Br-].[Br-] | 700 nM | 1.3 | > 429 | 880 nM | 45900 nM | > 300000 nM | 326 nM | 880 nM | 141 | 1.3 | – | – | – | – | – | – | – | – |
| Cc1ccc([P+](Cc2ccc(C(=O)c3ccccc3)cc2)(c2ccccc2)c2ccccc2)cc1.[Br-] | 150 nM | 0.7 | 504 | 100 nM | 7720 nM | 76800 nM | 267 nM | 150 nM | 29 | 1 | – | – | – | – | – | – | – | – |
| O=C(c1ccc(C[P+](c2cccs2)(c2cccs2)c2cccs2)cc1)c1ccc(C[P+](c2cccs2)(c2cccs2)c2cccs2)cc1.[Br-].[Br-] | 330 nM | 1 | 785 | 330 nM | 16600 nM | 260000 nM | 290 nM | 520 nM | 58 | 1.6 | – | – | – | – | – | – | – | – |
| COc1ccccc1[P+](Cc1ccc(Cc2ccc(C[P+](c3ccccc3OC)(c3ccccc3OC)c3ccccc3OC)cc2)cc1)(c1ccccc1OC)c1ccccc1OC.[Br-].[Br-] | 80 nM | 0.8 | 2560 | 66 nM | 1080 nM | 204000 nM | 209 nM | 74 nM | 5 | 0.9 | – | – | – | – | – | – | – | – |
| Cc1ccc([P+](Cc2ccc(C(=O)c3ccc(C[P+](c4ccc(C)cc4)(c4ccc(C)cc4)c4ccc(C)cc4)cc3)cc2)(c2ccc(C)cc2)c2ccc(C)cc2)cc1.[Cl-].[Cl-] | – | 0.8 | – | – | – | – | – | – | – | 0.7 | 94 nM | 254 | 73 nM | 1220 nM | 24000 nM | 84 nM | 65 nM | 14.5 |
| COc1ccccc1[P+](Cc1ccc(Oc2ccc(C[P+](c3ccccc3OC)(c3ccccc3OC)c3ccccc3OC)cc2)cc1)(c1ccccc1OC)c1ccccc1OC.[Br-].[Br-] | 56 nM | 0.8 | 2520 | 45 nM | 1270 nM | 141000 nM | 153 nM | 57 nM | 8 | 1 | – | – | – | – | – | – | – | – |
| Cc1ccc([P+](Cc2ccc(C(=O)c3ccc(C[P+](c4ccc(C)cc4)(c4ccc(C)cc4)c4ccc(C)cc4)cc3)cc2)(c2ccc(C)cc2)c2ccc(C)cc2)cc1.[Br-].[Br-] | 110 nM | 0.8 | – | 90 nM | – | – | – | – | – | 1.6 | – | 1266 | – | 10800 nM | 141000 nM | 220 nM | 18 nM | 49 |
| [Br-].[Br-].c1ccc2c([P+](Cc3ccc(Cc4ccc(C[P+](c5cccc6ccccc56)(c5cccc6ccccc56)c5cccc6ccccc56)cc4)cc3)(c3cccc4ccccc34)c3cccc4ccccc34)cccc2c1 | 140 nM | 1 | 1210 | 140 nM | 3430 nM | 163000 nM | 299 nM | 170 nM | 12 | 1.3 | – | – | – | – | – | – | – | – |
| O=C(c1ccc(C[P+](c2ccc(F)cc2)(c2ccc(F)cc2)c2ccc(F)cc2)cc1)c1ccc(C[P+](c2ccc(F)cc2)(c2ccc(F)cc2)c2ccc(F)cc2)cc1.[Br-].[Br-] | 850 nM | 1.5 | > 350 | 1240 nM | 77400 nM | > 300000 nM | 450 nM | 2100 nM | 172 | 2.5 | – | – | – | – | – | – | – | – |
| O=C(c1ccc(C[P+](Cc2ccccc2)(c2ccccc2)c2ccccc2)cc1)c1ccc(C[P+](Cc2ccccc2)(c2ccccc2)c2ccccc2)cc1.[Br-].[Br-] | 810 nM | 1.3 | > 370 | 1030 nM | 32000 nM | > 300000 nM | 480 nM | 1020 nM | 67 | 1.3 | – | – | – | – | – | – | – | – |
| CCC[P+](Cc1ccc(Cc2ccc(C[P+](CCC)(c3ccccc3)c3ccccc3)cc2)cc1)(c1ccccc1)c1ccccc1.[Br-].[Br-] | 373 nM | 1.1 | > 800 | 430 nM | 3270 nM | > 300000 nM | 799 nM | 400 nM | 4.1 | 1.1 | – | – | – | – | – | – | – | – |
| Cc1ccc([P+](Cc2ccc(Oc3ccccc3)cc2)(c2ccc(C)cc2)c2ccc(C)cc2)cc1.[Br-] | 15 nM | 0.7 | 1140 | 10 nM | 263 nM | 17600 nM | 2 nM | 13 nM | 131 | 0.8 | – | – | – | – | – | – | – | – |
| Cc1ccc([P+](Cc2ccc(CCc3ccc(C[P+](c4ccc(C)cc4)(c4ccc(C)cc4)c4ccc(C)cc4)cc3)cc2)(c2ccc(C)cc2)c2ccc(C)cc2)cc1.[Cl-].[Cl-] | – | 0.8 | – | – | – | – | – | – | – | 0.5 | 58 nM | 404 | 45 nM | 1690 nM | 23300 nM | 50 nM | 30 nM | 33.8 |
| Cc1cccc([P+](Cc2ccc(Oc3ccccc3)cc2)(c2cccc(C)c2)c2cccc(C)c2)c1.[Br-] | 28 nM | 0.6 | 876 | 17 nM | 870 nM | 24500 nM | 14 nM | 21 nM | 62 | 0.8 | – | – | – | – | – | – | – | – |
| O=C(c1ccc(C[P+](c2ccccc2)(c2ccccc2)c2ccccn2)cc1)c1ccc(C[P+](c2ccccc2)(c2ccccc2)c2ccccn2)cc1.[Br-].[Br-] | 700 nM | 1.9 | > 400 | 1330 nM | 14600 nM | > 300000 nM | 607 nM | 1430 nM | 24 | 2 | – | – | – | – | – | – | – | – |
| C[P+](C)(Cc1ccc(CCc2ccc(C[P+](C)(C)c3ccccc3)cc2)cc1)c1ccccc1.[Br-].[Br-] | 2590 nM | 0.5 | > 110 | 1800 nM | 48600 nM | > 300000 nM | 1200 nM | 2620 nM | 40 | 1 | – | – | – | – | – | – | – | – |
| CCC[P+](Cc1ccc(Oc2ccc(C[P+](CCC)(c3ccccc3)c3ccccc3)cc2)cc1)(c1ccccc1)c1ccccc1.[Br-].[Br-] | 250 nM | 1.2 | 914 | 300 nM | 2900 nM | 233000 nM | 567 nM | 280 nM | 5 | 1.1 | – | – | – | – | – | – | – | – |
| Cc1ccc([P+](Cc2ccc(CCCc3ccc(C[P+](c4ccc(C)cc4)(c4ccc(C)cc4)c4ccc(C)cc4)cc3)cc2)(c2ccc(C)cc2)c2ccc(C)cc2)cc1.[Cl-].[Cl-] | – | 0.6 | – | – | – | – | – | – | – | 0.7 | 100 nM | 127 | 62 nM | 1720 nM | 12700 nM | 63 nM | 66 nM | 27.3 |
